The series can be described thus: Toxicity liver stage against HepG2, at 10uM. Particulars: human, HepG2-A16-CD81EGFP cells; read-out: INHIBITION
It counts as cell-based. Further details: test concentration 10 uM, cell line HepG2-A16-CD81EGFP. A digest of the protocol:
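Uninfected HepG2-A16-CD81EGFP cells, 3 × 10^3 per well, 1536-well, plated on prespotted compound at 10 μM final, parasite-free screening media added to match infected plates; puromycin 10 μM positive, DMSO 0.5% negative; run in parallel with 48 h PbLuc assay at 37 °C, 5% CO2; viability by CellTiter-Glo luminescence, normalized to controls.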
Regarding `CN(C)C(=O)NCc1nnc2n1CCN(Cc1cccs1)C2`, the cytotoxicity at 10 µM is -150%.
Take `CN1CC(=O)N(c2cccc(F)c2)CC12CCN(Cc1ccco1)C2` (stereo unspecified): the cytotoxicity at 10 µM is 4.06%.
Consider `CCc1cnc2c(c1Nc1ccncc1)c(=O)n(C)c(=O)n2C`, for which the cytotoxicity at 10 µM was 1.86%.
Under `Cn1ccnc1CN1CCC2(CC1)CN(CC1CC1)C(=O)CO2` stands 1.7%; under `COCCNC(=O)c1cc(OC)c2ccoc2c1`, -2.49%.
Under `CCS(=O)(=O)N1CCN(C(=O)c2ccc(Cn3cc(Br)cn3)cc2)CC1` stands -2.61%.
`Cc1ncc(CNC(=O)c2nn(C)c3c2CS(=O)(=O)CC3)s1`: the cytotoxicity at 10 µM was -2.44%.
For `Cc1cc(C(=O)N2CCOCC2c2nc(C)c[nH]2)nc(O)n1` (stereo unspecified) the value was 2.85%; for `CCCN1CCCC(O)(c2nc(C)c(COc3ccccc3)s2)CC1` (stereo unspecified), 2.27%.
Under `CCn1ncc(C(=O)NCCc2nc(-c3ccncc3)n[nH]2)c1C` stands 6.87%; under `CC(=O)N1CC(c2n[nH]c3ncccc23)C1`, 19.5%; under `CC(C)c1nccn1-c1cncc(C2CCCN2Cc2cccnc2)n1` (stereo unspecified), -6.27%.
For `CS(=O)(=O)c1snnc1C1CCN(Cc2ccc3nccnc3c2)CC1` the value was -6.14%; for `CN1CCc2nc(C3CCCN(C(=O)CC4CCCCC4)C3)ncc2C1` (stereo unspecified), -8.36%.
In the case of `COCCCS(=O)(=O)N1CCN(C(C)(C)CO)CC1`, the cytotoxicity at 10 µM was -6.46%.
For the compound `Cn1ccnc1C(=O)NCCS(=O)(=O)c1ccc(C(C)(C)C)cc1`, the cytotoxicity at 10 µM turned out to be 3.62%.
With `COc1ccc(C(=O)NS(=O)(=O)c2cc(Cl)sc2Cl)cc1OC(F)F`, the cytotoxicity at 10 µM was -4.73%.
Regarding `Cc1nc(CN2CCCC2Cn2cccn2)nc2ccccc12` (stereo unspecified), the cytotoxicity at 10 µM is -51.7%.
In the case of `Cc1ccccc1C1(C(=O)N2CCOC(C)C2)CCOCC1` (stereo unspecified), the cytotoxicity at 10 µM was found to be 5.33%.
Under `COC(=O)C1CCN(C(=O)NCC(C)Cc2cccs2)CC1` (stereo unspecified) stands -7.33%; under `COCCCN(CCOC)C(=O)Nc1ccc(Br)cc1`, 6.66%; under `O=C(NCC1CC1)C1CSCN1S(=O)(=O)c1cc(F)cc(F)c1` (stereo unspecified), 6.35%.
Under `FC(F)(F)c1c[nH]c(C2CCN(c3ncccn3)CC2)n1` stands -5.1%; under `CS(=O)(=O)NCCN1CCOC2(CCc3ccccc32)C1` (stereo unspecified), -9.63%; under `CCc1nc(C2CCCN2c2ncc(Br)cn2)no1` (stereo unspecified), -0.36%.
Under `CCc1nnc2n1CC(CNc1cnc3ccccc3n1)CC2` (stereo unspecified) stands -37.4%; under `CCOCCCC(=O)NCC(c1ccccc1)N1CCc2sccc2C1` (stereo unspecified), 2.69%; under `CN(Cc1ccc(Cl)s1)C(=O)CN1CC(n2cccn2)C1`, -6.88%.
On to `CSc1ccc(OCCN2CCC(n3cncn3)CC2)cc1`, for which the cytotoxicity at 10 µM is -12.6%.
As for `N#Cc1ccsc1N1CCC(Sc2ncc[nH]2)C1=O` (stereo unspecified), the cytotoxicity at 10 µM came to 2.72%.
Under `COCCCN(C)c1ncccc1I` stands 2.28%.
For `CC(NCCN1CCC(N(C)C)CC1)c1ccc(Cl)s1` (stereo unspecified) the value was 25.9%.
Under `CN1CC(C(=O)NCCc2ccc3c(c2)OCCO3)CC1=O` (stereo unspecified) stands 5.51%; under `CN(CCc1ccccc1)c1cnn(C)c(=O)c1Br`, -7.22%; under `Cc1cc(CCC(=O)N2CCOCC2)ccc1Br`, 12.5%.
Consider `Cc1cnn(CC2CN(CCN3CCCC3=O)CCO2)c1` (stereo unspecified), for which the cytotoxicity at 10 µM was -9.7%.
For `CCc1noc(C(C)N(C)CC(=O)Nc2ccc(C)cc2)n1` (stereo unspecified) the value was -6.42%.
Under `O=C(Cc1ccccc1F)N1CCN(C(=O)c2cccc(F)c2)CC1` stands 7.7%; under `CNc1cc(N2CCCC2CNCc2c[nH]nc2C(C)(C)C)ncn1` (stereo unspecified), 7.91%; under `COCCN1C(=O)CC(c2cccnc2)C12CCN(C)CC2` (stereo unspecified), -97.6%.
Under `c1cc(CN2CC[C@@H]3CN(c4cncnc4)C[C@@H]3C2)ccn1` stands -116%; under `CC(C)OC[C@H]1CCC[C@]12CN(C(=O)C1CCOCC1)CCO2`, -99.1%; under `COCC(=O)N1CC[C@@H](N2CCOCC2)[C@@H]1Cc1cccnc1`, -95.5%.
With `O=S(=O)(c1ccccc1)N1CCC[C@]2(C[C@@H](OCC3CC3)CO2)C1`, the cytotoxicity at 10 µM was -69.2%.
Under `Cn1cc(CN2CCC3(CCCCN3S(C)(=O)=O)CC2)cn1` stands -76.9%; under `Cc1cn2c(=O)c(-c3ccnc(N[C@@H](C)CO)n3)cnc2s1`, -13.7%.
For `Cc1[nH]c2ccccc2c1-c1ccnc(NC[C@H](O)CO)n1` the value was 8.9%.
Under `CC(CCN1CCCn2nc(CNS(C)(=O)=O)cc2C1)c1ccccc1` (stereo unspecified) stands 8.85%; under `OCC1CCCCN1Cc1cc(O)c2cccc(F)c2n1` (stereo unspecified), -0.357%.
As for `Cc1ccc(-c2cn[nH]c2C2CCCN(c3ncccn3)C2)cc1` (stereo unspecified), the cytotoxicity at 10 µM was determined as 87.3%.
Under `CCCc1nc(N2CCN(Cc3ccccn3)CC2)c2cnn(C)c2n1` stands 1.89%; under `CC(=O)Nc1cccc(C(=O)N(C)C(C)Cc2cc(C)ccn2)c1` (stereo unspecified), 11%; under `O=C1O[C@@H]2CN(C3CCOCC3)C[C@@H]2N1CCc1cccc(Cl)c1`, -1.11%.
For `COCc1cc(CN(C)C(C(=O)O)c2cc(C)c(OC)c(C)c2)n[nH]1` (stereo unspecified) the value was 1.07%.
For the compound `CC(C)Cc1nc(CO)n(-c2ccc3c(c2)OCCO3)n1`, the cytotoxicity at 10 µM is -1.86%.
On to `CCC[C@@H]1CN(Cc2ccc3c(c2)OCCO3)C[C@H]1C(=O)O`, for which the cytotoxicity at 10 µM amounted to 0.324%.
For `CCC[C@H]1CN(S(C)(=O)=O)C[C@@H]1NC(=O)CCOCC` the value was 0.224%; for `COC(=O)[C@]12CNC[C@H]1CN(Cc1nc(C)c[nH]1)C2`, 6.01%.
For `CCc1cc(N(C)Cc2nonc2C)nc(N2CCOCC2)n1` the value was -8.07%; for `O=C(c1cn(CC(=O)N2CCCCCC2)c2ccccc12)C1CC1`, 13.6%.
For `CCCc1nc(C)cc(N2Cc3cnn(CCO)c3C2)n1` the value was -129%; for `O=C(c1cccc(CO)n1)N1CCCC1c1nc2cc(F)ccc2[nH]1` (stereo unspecified), -1.26%.
On to `CC(c1ccc(C(=O)NCCc2nc(N)cc(O)n2)o1)N1CCCCC1` (stereo unspecified), for which the cytotoxicity at 10 µM is -8.9%.
Under `O=C1NC[C@@]2(C(=O)O)CN(Cc3cccc(Oc4ccccc4)c3)C[C@@H]12` stands -5.65%.
Under `COC1CCCN(c2nc(C)nc3c2CCN(Cc2ccco2)CC3)C1` (stereo unspecified) stands 2.02%.
With `COc1ccc(N(c2ccc(C)cc2)c2ccc(C(=O)O)s2)cc1`, the cytotoxicity at 10 µM is -3.75%.
Under `Cc1nc(C2CCCN2CC(=O)Nc2c(C)n[nH]c2C)no1` (stereo unspecified) stands 1.65%; under `Cc1nnc(CN(C)C2CCCN(Cc3noc(C4CC4)n3)C2)o1` (stereo unspecified), -2.51%; under `Cn1ccnc1CN1CCCN(C(=O)c2ccc3ccccc3c2)CC1`, -8.66%.
For `CC(NC(=O)NCC1(c2ccc(Cl)cc2)CC1)c1nncn1C` (stereo unspecified) the value was -3.25%; for `Cc1noc(CN2CCCC(Cn3nc(C)nc3C)C2)n1` (stereo unspecified), -5.04%; for `Cc1ccc(NC2CCN(C(=O)Cc3ccc(C)s3)CC2)nn1`, -3.75%.
Under `Cc1nc(C)n(CC2CCCN2c2ncnc3ccsc23)n1` (stereo unspecified) stands 7.61%.
Consider `Cc1noc(C)c1CC(=O)OCC(=O)N1CCc2sccc2C1`, for which the cytotoxicity at 10 µM was -0.361%.
For `CCc1cc(C)c(C(=O)N2CCCC2CC(=O)c2cnn(C)c2)o1` (stereo unspecified) the value was 5.22%.
`O=C(CCc1cccs1)N1CCC(N2CCNC2=O)CC1`: the cytotoxicity at 10 µM is 5.37%.
On to `c1cnnc(N2CCCC(NCc3ccc(-n4cccn4)cc3)C2)c1` (stereo unspecified), for which the cytotoxicity at 10 µM worked out at 0.241%.
Under `Cc1oc(-c2ccco2)nc1CC(=O)N1CCN(CC(C)(C)O)CC1` stands 0.626%; under `O=C(c1cc[nH]n1)N1CCC(Nc2cccnn2)CC1`, -0.529%; under `CCN1CCCc2cc(-c3cncn3C(C)CN3CCOCC3)ccc21` (stereo unspecified), 12.6%.
For the compound `CN(C)CCN(C(=O)Cc1ccc2c(c1)OCCO2)C1CCN(C)CC1`, the cytotoxicity at 10 µM came out at 2.16%.
For `O=C1CO[C@@H]2CN(CC3CCOC3)C[C@H]2N1Cc1cccc(F)c1` (stereo partly specified) the value was -73.5%; for `Cc1ccc(C(=O)N2C[C@H]3CCCC(OCc4cccnc4)[C@H]3C2)cn1` (stereo partly specified), 4.93%; for `N#Cc1ccc(N2CCC3(CCC(=O)N3Cc3cccnc3)CC2)nc1`, -112%.
For `CN1CCN(Cc2cn3c(n2)CN(Cc2cccc(F)c2)CC3)CC1` the value was -125%.
Under `CC(C)c1nn(C)c(Cl)c1CNCc1ccc2c(c1)OCO2` stands -1.77%; under `CN(C)CCN1C(=O)C2(CCN(CC3CC3)CC2)c2ccccc21`, -120%; under `Cc1nc(CN2CCOCC3(CCN(c4ncccn4)CC3)C2)cs1`, 14.9%.
As for `Cc1noc([C@H]2C[C@@H]3CCN(CC4CCOCC4)C[C@H]3O2)n1`, the cytotoxicity at 10 µM was -103%.
Under `c1ccc(O[C@@H]2CN(Cc3nccs3)[C@@H]3CCCO[C@@H]32)nc1` stands -8.52%.
For `Cn1ccc(CN2CCCC23CCN(Cc2nccn2C)CC3)n1` the value was -109%; for `O=C(NCC1CC2(CO1)CN(Cc1cccs1)C2)C1CCC1` (stereo unspecified), -94.1%.
For `O=C(Cc1ccccn1)N1CCC2(CC1)CN(c1ncccn1)CCO2` the value was -74.3%.
Regarding `O=C(COC[C@@]12CCC[C@@H]1CN(C1CCC1)C2)N1CCCC1`, the cytotoxicity at 10 µM is -110%.
As to `O=C(c1cccc(O)c1)N1CCC2(CCN2c2ncccn2)C1` (stereo unspecified), the cytotoxicity at 10 µM is -139%.
For `CCOc1cccc(C(=O)N2C[C@@H]3CC[C@H]2CN(C(=O)C2CCC2)C3)c1` the value was 5.73%.

Values taken from ChEMBL document CHEMBL4513216, “Probing the Open Global Health Chemical Diversity Library for Multistage-Active Starting Points for Next-Generation Antimalarials” (ACS Infect Dis, 2020).
